The values that follow come from ChEMBL document CHEMBL3580550, “Antibacterial Polyketide Heterodimers from Pyrenacantha kaurabassana Tubers” (2015).

Common to all, as to format: functional
In experiment [1] the test system is Helicobacter pylori. Description: Bactericidal activity against Helicobacter pylori J99 assessed as compound concentration causing reduction in viable colony-forming units pre-incubated for 2 hrs followed by incubation at 37 degC under microaerophilic conditions for 72 hrs. A digest of the protocol:
(§1)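 H. pylori J99 came from 24 h cultures on Skirrow's medium (microaerobic, 37 °C) and was resuspended in brain heart infusion. Compound at 100 μg/mL final was mixed with 10^6 CFU/mL bacteria and held 2 h at 37 °C. Controls were BHI alone and amoxicillin at 10 μg/mL. Samples were serially 10-fold diluted in warm PBS and plated in triplicate on Skirrow's (72 h, 37 °C, microaerophilic). Kill was log10 CFU/mL (0 h) minus log10 CFU/mL (2 h).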

Experiment [2] deals with Helicobacter pylori. The experiment can be described thus: Bactericidal activity against Helicobacter pylori J99 assessed as reduction in viable colony-forming units pre-incubated for 2 hrs followed by incubation at 37 degC under microaerophilic conditions for 72 hrs. A digest of the protocol: as §1
For experiment [3], the system named is Staphylococcus aureus. Description: Antibacterial activity against Staphylococcus aureus ATCC 29213 assessed as inhibition of visible bacterial growth incubated for 24 hrs at 37 degC by broth microdilution method. To be noted: ATCC 29213, 24 h. In outline: (§2)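 MICs were determined by broth microdilution against S. aureus strains maintained on Mueller Hinton agar (24 h, 37 °C). Final compound concentrations ranged from 0.39 to 100 μg/mL. Inoculum was 10^5 CFU/mL final per well, incubated 24 h at 37 °C. MIC was the lowest concentration preventing visible growth. Wells were run in triplicate and the experiment was repeated three times.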
(In broth dilution the organism is exposed to a series of concentrations in liquid medium.)

Experiment [4] concerns Staphylococcus aureus. The experiment can be described thus: Antibacterial activity against Staphylococcus aureus isolated from tibial leg ulcer patient assessed as inhibition of visible bacterial growth incubated for 24 hrs at 37 degC by broth microdilution method. A digest of the protocol:
as §2

Experiment [5] relates to Staphylococcus aureus. The experiment can be described thus: Antibacterial activity against Staphylococcus aureus isolated from tibial osteomyelitis patient assessed as inhibition of visible bacterial growth incubated for 24 hrs at 37 degC by broth microdilution method. In outline: as §2
In experiment [6] the test system is Helicobacter pylori. The experiment can be described thus: Bactericidal activity against Helicobacter pylori J99 assessed as reduction in viable colony-forming units pre-incubated for 2 hrs followed by incubation at 37 degC under microaerophilic conditions for 72 hrs relative to initial inoculum. In outline: as §1

Values after ≈ are worked out from the molar mass of the structure shown.

With `COc1cc(O)c2c(O)c3c(c(-c4c(OC)cc5c(c4O)C(=O)c4c(O)cc(C)cc4C5=O)c2c1)CC(C)OC3=O` (stereo unspecified), in experiment [1], the Activity turned out to be 179.8 µM. Besides, in experiment [2], the log10CFU/ml is 0.42. For the same compound, the MIC in experiment [3], in experiment [4] and in experiment [5] was 89.9 µM (≈ 50 µg/mL) in each case.
Turning to `COc1cc(O)c2c(O)c3c(c(-c4c(OC)cc5c(c4O)C(=O)c4c(O)cc(C)c(OC)c4C5=O)c2c1)CC(C)OC3=O` (stereo unspecified), the Activity is 170.6 µM in experiment [1] and >99.9% in experiment [6]. Also, the log10CFU/ml in experiment [2] is 6. Further, the MIC in experiment [3] came out at 10.7 µM (≈ 6.28 µg/mL); in experiment [4] it was 2.7 µM (≈ 1.58 µg/mL); in experiment [5], 10.7 µM (≈ 6.28 µg/mL).
Turning to `CC1(C)S[C@@H]2[C@H](NC(=O)[C@H](N)c3ccc(O)cc3)C(=O)N2[C@H]1C(=O)O` [AMOXICILLIN], in experiment [1], the Activity was found to be 274 µM. Also, in experiment [2], the log10CFU/ml turned out to be 0.51.
Take `NC[C@H]1O[C@H](O[C@H]2[C@H](O)[C@@H](O[C@H]3O[C@H](CO)[C@@H](O)[C@H](N)[C@H]3O)[C@H](N)C[C@@H]2N)[C@H](O)[C@@H](O)[C@@H]1O` [KANAMYCIN]: the MIC in experiment [3], in experiment [4] and in experiment [5] was 8.3 µM (≈ 4.02 µg/mL) in each case.

The term MIC denotes the least concentration at which growth counts as inhibited.
